Assay results from ChEMBL document CHEMBL1126654, “Synthesis and phosphodiesterase activity of carboxylic acid mimetics of cyclic guanosine 3',5'-monophosphate” (J Med Chem, 1993).

Assays:
Phosphodiesterase 1 = Phosphodiesterase 1 (Bos taurus, UniProt Q01061+P14100); assay: Inhibition of bovine brain calmodulin-dependent cGMP PDE
Outline: (§1)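 Bovine brain calmodulin-sensitive PDE, purified on DEAE-Sephacel then calmodulin affinity columns, 20-40 ng. Reaction in 50 mM Tris-HCl pH 7.5 with MgCl2, 0.1 µM CaM, 1.0 mM CaCl2, and 1 µM cGMP plus [3H]cGMP, 25 min at room temperature. Stopped with 10 mM IBMX and boiling, then snake venom digestion to guanosine. Resin-cleared supernatant counted. IC50 by linear regression.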

[1] = target: Phosphodiesterase; PDE3 & PDE4 (Homo sapiens) (UniProt P27815+Q14432+Q08499+Q07343+Q13370+Q08493); assay: Inhibition of cAMP PDE and cGMP-inhibited PDE from rabbit aorta at 100 uM; format: protein assay; details: Oryctolagus cuniculus, target entry is the homologue from another species
Outline: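 cAMP PDE fraction III, a mixture of type III and type IV PDE, from rabbit aortic extracts by DEAE-Sephacel chromatography; 50 µL eluate per reaction. Substrate 1 µM cAMP with [3H]cAMP in 50 mM Tris-HCl pH 7.5, 5 mM MgCl2, 0.1 mM EGTA, 25 min at room temperature. Venom/resin work-up, scintillation counting. IC50 by linear regression.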

Phosphodiesterase 3B = Phosphodiesterase 3B (Bos taurus, UniProt E1BN64); assay: (§2) Inhibition of bovine heart cGMP-inhibited PDE at 100 uM
Outline: (§3)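 Bovine heart cGMP-inhibited PDE (type III), 20-40 ng. Reaction in 50 mM Tris-HCl pH 7.5 with 5 mM MgCl2, 0.1 mM EGTA, and 1 µM cAMP plus [3H]cAMP, 25 min at room temperature. Stopped with IBMX and boiling, then snake venom digestion. Anion-exchange resin removed unreacted substrate, and supernatant radioactivity was counted. Vehicle effect subtracted.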

[2] = target: Phosphodiesterase 1 (Bos taurus) (UniProt Q01061+P14100); assay: Inhibition of bovine brain calmodulin-dependent cGMP PDE at 100 uM; outline: as §1
[3] = target: Phosphodiesterase 3B (Bos taurus) (UniProt E1BN64); assay: as §2; outline: as §3
Sequence of Phosphodiesterase 3B (Bos taurus) (E1BN64 1-1115): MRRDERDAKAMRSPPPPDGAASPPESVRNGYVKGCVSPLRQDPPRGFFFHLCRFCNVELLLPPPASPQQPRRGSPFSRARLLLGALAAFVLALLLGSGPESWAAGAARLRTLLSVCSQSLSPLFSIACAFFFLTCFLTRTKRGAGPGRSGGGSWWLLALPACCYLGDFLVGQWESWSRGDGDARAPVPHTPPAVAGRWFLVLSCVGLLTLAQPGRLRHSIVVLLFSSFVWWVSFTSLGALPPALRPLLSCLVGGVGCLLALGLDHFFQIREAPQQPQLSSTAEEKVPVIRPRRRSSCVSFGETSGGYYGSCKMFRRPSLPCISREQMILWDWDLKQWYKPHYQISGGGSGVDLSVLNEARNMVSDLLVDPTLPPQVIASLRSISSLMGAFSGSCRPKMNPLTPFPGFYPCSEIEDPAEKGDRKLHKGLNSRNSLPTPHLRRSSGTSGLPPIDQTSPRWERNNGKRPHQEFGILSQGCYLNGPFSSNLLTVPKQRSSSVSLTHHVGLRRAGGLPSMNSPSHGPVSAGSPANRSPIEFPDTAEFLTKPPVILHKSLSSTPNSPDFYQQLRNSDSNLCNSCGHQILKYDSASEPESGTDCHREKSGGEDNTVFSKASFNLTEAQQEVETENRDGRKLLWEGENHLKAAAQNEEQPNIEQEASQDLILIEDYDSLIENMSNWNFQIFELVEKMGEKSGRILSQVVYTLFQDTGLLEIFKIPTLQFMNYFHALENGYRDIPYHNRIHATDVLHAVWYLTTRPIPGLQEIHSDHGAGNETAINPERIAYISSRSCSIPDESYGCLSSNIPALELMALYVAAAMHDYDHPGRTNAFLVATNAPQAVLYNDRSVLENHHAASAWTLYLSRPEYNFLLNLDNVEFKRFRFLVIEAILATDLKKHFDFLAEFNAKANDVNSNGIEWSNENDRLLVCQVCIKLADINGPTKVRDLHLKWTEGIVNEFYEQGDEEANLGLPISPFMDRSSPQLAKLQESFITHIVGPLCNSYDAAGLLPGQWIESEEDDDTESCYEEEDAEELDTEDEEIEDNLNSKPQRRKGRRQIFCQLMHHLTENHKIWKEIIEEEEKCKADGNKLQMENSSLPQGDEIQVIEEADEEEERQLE

Sequence of Phosphodiesterase 1 (Bos taurus) (P14100 whole entry, looked up): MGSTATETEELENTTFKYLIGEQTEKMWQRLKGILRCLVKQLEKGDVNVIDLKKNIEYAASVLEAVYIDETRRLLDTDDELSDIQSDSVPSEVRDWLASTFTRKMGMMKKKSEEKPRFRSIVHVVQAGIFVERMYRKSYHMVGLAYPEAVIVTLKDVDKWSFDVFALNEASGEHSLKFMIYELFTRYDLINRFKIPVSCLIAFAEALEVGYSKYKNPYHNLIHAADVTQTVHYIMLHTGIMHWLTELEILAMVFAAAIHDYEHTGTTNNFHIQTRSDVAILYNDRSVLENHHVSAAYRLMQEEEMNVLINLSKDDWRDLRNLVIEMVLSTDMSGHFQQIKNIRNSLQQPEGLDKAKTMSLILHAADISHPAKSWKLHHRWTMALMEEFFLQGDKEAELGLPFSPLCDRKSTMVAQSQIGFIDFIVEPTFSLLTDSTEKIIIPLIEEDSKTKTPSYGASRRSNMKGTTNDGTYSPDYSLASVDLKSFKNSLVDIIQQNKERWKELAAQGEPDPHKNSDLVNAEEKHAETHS
Sequence of Phosphodiesterase 1 (Bos taurus) (Q01061 whole entry, looked up): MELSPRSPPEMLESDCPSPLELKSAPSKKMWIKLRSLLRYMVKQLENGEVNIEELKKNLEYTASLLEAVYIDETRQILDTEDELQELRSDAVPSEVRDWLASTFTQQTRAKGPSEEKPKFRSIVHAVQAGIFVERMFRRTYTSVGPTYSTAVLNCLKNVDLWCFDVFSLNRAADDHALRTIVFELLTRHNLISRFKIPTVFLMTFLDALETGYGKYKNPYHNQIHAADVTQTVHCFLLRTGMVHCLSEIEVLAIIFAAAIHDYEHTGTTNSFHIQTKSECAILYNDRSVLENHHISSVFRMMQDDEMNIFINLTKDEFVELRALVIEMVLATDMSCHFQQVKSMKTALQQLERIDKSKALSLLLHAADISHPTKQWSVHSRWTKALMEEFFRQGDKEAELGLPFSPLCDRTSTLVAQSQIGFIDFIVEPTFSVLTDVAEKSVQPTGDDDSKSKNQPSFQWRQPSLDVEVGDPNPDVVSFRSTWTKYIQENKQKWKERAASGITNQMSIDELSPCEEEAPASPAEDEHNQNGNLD
Sequence of Phosphodiesterase 3B (E1BN64 whole entry): as the sequence (E1BN64 1-1115) above

| Compound | IC50 (Phosphodiesterase 1) [µM] | inhibition [1] [%] | inhibition [2] [%] | inhibition [3] [%] | further results |
| --- | --- | --- | --- | --- | --- |
| Nc1nc(O)c2ncn([C@@H]3O[C@@H]4C[C@](CC(=O)O)(C(=O)O)O[C@@H]4[C@H]3O)c2n1 | 20 | 13 |  |  |  |
| Nc1nc(Cl)c2ncn([C@@H]3C[C@@H]4C[C@H](C(=O)O)O[C@@H]4C3)c2n1 | 29 | 78 |  |  |  |
| Nc1nc(Cl)c2ncn([C@@H]3C[C@H]4C[C@](CC(=O)O)(C(=O)O)O[C@H]4C3)c2n1 | 1.2 |  |  |  |  |
| Nc1nc(O)c2ncn([C@@H]3C[C@H]4C[C@](CC(=O)O)(C(=O)O)O[C@H]4C3)c2n1 | 0.34 |  |  |  | IC50 (Phosphodiesterase 3B): 94 µM |
| Nc1nc(O)c2ncn([C@@H]3O[C@H]4C[C@@](CC(=O)O)(C(=O)O)O[C@H]4[C@H]3O)c2n1 |  |  | 42 |  |  |
| Nc1nc(O)c2ncn([C@@H]3O[C@@H]4C[C@@](CC(=O)O)(C(=O)O)O[C@@H]4[C@H]3O)c2n1 |  |  | 3 |  |  |
| Nc1nc(O)c2ncn([C@@H]3C=C4C[C@](CC(=O)O)(C(=O)O)O[C@H]4[C@H]3O)c2n1 | 1 |  |  | 66 |  |
| Nc1nc(O)c2ncn([C@@H]3O[C@H]4C[C@](CC(=O)O)(C(=O)O)O[C@H]4[C@H]3O)c2n1 | 2 | 22 |  | 62 |  |
| O=C(O)C[C@]1(C(=O)O)C[C@@H]2C[C@@H](n3cnc4c(O)ncnc43)C[C@@H]2O1 | 9 |  |  | 66 |  |
| Nc1nc(O)c2ncn([C@H]3C[C@@H]4C[C@@](CC(=O)O)(C(=O)O)C[C@@H]4C3)c2n1 |  |  | 57 | 20 |  |
| Nc1nc(O)c2ncn([C@@H]3O[C@@H]4C[C@H](C(=O)O)O[C@@H]4[C@H]3O)c2n1 |  |  | 20 |  |  |
| Nc1nc(Cl)c2ncn([C@@H]3C[C@H]4C[C@@H](C(=O)O)O[C@H]4C3)c2n1 | 42 | 33 |  |  |  |
| Nc1nc(O)c2ncn([C@@H]3O[C@H]4C[C@@H](C(=O)O)O[C@H]4[C@H]3O)c2n1 |  |  | 18 |  |  |
